The source made the active and inactive calls. No cut-off for these calls is given here.
Key:
[1] = Cell cycle arrest in human PLC/PRF/5 cells assessed as accumulation at G2 phase after 24 hrs by FACS analysis (reference value: 26.1%); type: functional, cell-based
SNU-398 [2] = experiment: Cell cycle arrest in human SNU398 cells assessed as accumulation at sub-G1 phase after 24 hrs by FACS analysis (reference value: 1.2%); type: functional
[3] = Antiproliferative activity against human PLC/PRF/5 cells; type: functional, cell-based
In short: (§1)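 Cell viability assay in hepatocellular carcinoma cell lines; IC50 values derived from concentration–response data and reported in nM.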

[4] = Antiproliferative activity against human JHH4 after 72 hrs by CellTiter Glo assay; type: functional; in short: as §1
[5] = Antiproliferative activity against human Hep3B after 72 hrs by CellTiter Glo assay; type: functional, Hep 3B2; in short: as §1
Bel-7402 = experiment: Antiproliferative activity against human Bel7402 after 72 hrs by CellTiter Glo assay; type: functional, cell-based; details: Bel-7402, 72 h; in short: as §1
[6] = Antiproliferative activity against human MHCC97H after 72 hrs by CellTiter Glo assay; type: functional; in short: as §1
HepG2 = experiment: Antiproliferative activity against human HepG2 after 72 hrs by CellTiter Glo assay; type: functional, cell-based; details: HepG2, 72 h; in short: as §1
Huh-7 = experiment: Antiproliferative activity against human HuH7 after 72 hrs by CellTiter Glo assay; type: functional, cell-based; details: Huh-7, 72 h; in short: as §1
SNU-398 [7] = experiment: Antiproliferative activity against human SNU398 after 72 hrs by CellTiter Glo assay; type: functional, cell-based; details: SNU-398, 72 h; in short: as §1
[8] = Antiproliferative activity against human PLC/PRF/5 after 72 hrs by CellTiter Glo assay; type: functional; details: PLC-PRF-5, 72 h; in short: as §1
SMMC-7721 = experiment: Antiproliferative activity against human SMMC7721 after 72 hrs by CellTiter Glo assay; type: functional, cell-based; details: SMMC-7721, 72 h; in short: as §1
SNU-398 [9] = experiment: Antiproliferative activity against human SNU398 cells; type: functional, cell-based; in short: as §1
SNU-387 = experiment: Antiproliferative activity against human SNU387 after 72 hrs by CellTiter Glo assay; type: functional, cell-based; details: SNU-387, 72 h; in short: as §1
[10] = Cell cycle arrest in human PLC/PRF/5 cells assessed as accumulation at G1 phase after 24 hrs by FACS analysis (reference value: 66.8%); type: functional, cell-based
SNU-475 = experiment: Antiproliferative activity against human SNU475 after 72 hrs by CellTiter Glo assay; type: functional, cell-based; details: SNU-475, 72 h; in short: as §1
SNU-398 [11] = experiment: Cell cycle arrest in human SNU398 cells assessed as accumulation at G1 phase after 24 hrs by FACS analysis (reference value: 55.8%); type: functional
SNU-449 = experiment: Antiproliferative activity against human SNU449 after 72 hrs by CellTiter Glo assay; type: functional, cell-based; details: SNU-449, 72 h; in short: as §1
SNU-423 = experiment: Antiproliferative activity against human SNU423 after 72 hrs by CellTiter Glo assay; type: functional, cell-based; details: SNU-423, 72 h; in short: as §1
[12] = Antiproliferative activity against human SNU182 after 72 hrs by CellTiter Glo assay; type: functional, cell-based; details: SNU-182, 72 h; in short: as §1
SNU-398 [13] = experiment: Cell cycle arrest in human SNU398 cells assessed as accumulation at G2 phase after 24 hrs by FACS analysis (reference value: 38.2%); type: functional
[14] = Antiproliferative activity against human JHH2 after 72 hrs by CellTiter Glo assay; type: functional; in short: as §1
[15] = Cell cycle arrest in human PLC/PRF/5 cells assessed as accumulation at sub-G1 phase after 24 hrs by FACS analysis (reference value: 1.4%); type: functional, cell-based
SNU-398 [16] = experiment: Cell cycle arrest in human SNU398 cells assessed as accumulation at G1 phase at 2 uM after 24 hrs by FACS analysis (reference value: 55.8%); type: functional
SNU-398 [17] = experiment: Cell cycle arrest in human SNU398 cells assessed as accumulation at G2 phase at 2 uM after 24 hrs by FACS analysis (reference value: 38.2%); type: functional
[18] = Cell cycle arrest in human PLC/PRF/5 cells assessed as accumulation at sub-G1 phase at 2 uM after 24 hrs by FACS analysis (reference value: 1.4%); type: functional, cell-based
[19] = Antiproliferative activity against human JHH7 after 72 hrs by CellTiter Glo assay; type: functional; in short: as §1
SNU-398 [20] = experiment: Cell cycle arrest in human SNU398 cells assessed as accumulation at sub-G1 phase at 2 uM after 24 hrs by FACS analysis (reference value: 1.2%); type: functional
Bos taurus [21] = organism: Bos taurus; experiment: Binding affinity to calf brain tubulin alpha/beta heterodimer assessed as increase in proton signal at […] by STD NMR analysis
In short: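 STD NMR with freshly prepared tubulin α/β heterodimer. Ligand:protein molar ratio 30:1 ([…], […]). Read-out: enhancement of ligand proton signals in STD spectra versus an off-resonance reference spectrum acquired without protein irradiation.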

[22] = Cell cycle arrest in human PLC/PRF/5 cells assessed as accumulation at G1 phase at 2 uM after 24 hrs by FACS analysis (reference value: 66.8%); type: functional, cell-based
Bos taurus [23] = organism: Bos taurus; experiment: Binding affinity to calf brain tubulin assessed as increase in fluorescence at 10 uM by fluorometry relative to control
In short: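 Fluorescence emission spectra of 10 μM ligand with and without 10 μM tubulin in 10 mM sodium phosphate, 0.1 mM GTP, pH 7.0, 25 °C. Emission intensity (425 nm maximum) and anisotropy were compared between bound and unbound ligand.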

[24] = Cell cycle arrest in human PLC/PRF/5 cells assessed as accumulation at G2 phase at 2 uM after 24 hrs by FACS analysis (reference value: 26.1%); type: functional, cell-based
[25] = Cell cycle arrest in human PLC/PRF/5 cells assessed as accumulation at G2 phase at 100 nM after 24 hrs by FACS analysis (reference value: 26.1%); type: functional, cell-based
[26] = Cell cycle arrest in human PLC/PRF/5 cells assessed as accumulation at sub-G1 phase at 100 nM after 24 hrs by FACS analysis (reference value: 1.4%); type: functional, cell-based
SNU-398 [27] = experiment: Cell cycle arrest in human SNU398 cells assessed as accumulation at G1 phase at 100 nM after 24 hrs by FACS analysis (reference value: 55.8%); type: functional
SNU-398 [28] = experiment: Cell cycle arrest in human SNU398 cells assessed as accumulation at sub-G1 phase at 100 nM after 24 hrs by FACS analysis (reference value: 1.2%); type: functional
SNU-398 [29] = experiment: Cell cycle arrest in human SNU398 cells assessed as accumulation at G2 phase at 100 nM after 24 hrs by FACS analysis (reference value: 38.2%); type: functional
[30] = Cell cycle arrest in human PLC/PRF/5 cells assessed as accumulation at G1 phase at 100 nM after 24 hrs by FACS analysis (reference value: 66.8%); type: functional, cell-based

SMILES	Activity [1]	IC50 [3]	IC50 [4]	IC50 [5]	IC50 (Bel-7402)	IC50 [6]	IC50 (HepG2)	IC50 (Huh-7)	IC50 (SNU-398 [7])	IC50 [8]	IC50 (SMMC-7721)	IC50 (SNU-398 [9])	IC50 (SNU-387)	Activity [10]	IC50 (SNU-475)	IC50 (SNU-449)	IC50 (SNU-423)	IC50 [12]	IC50 [14]	IC50 [19]	further results
CC(=O)O[C@@]12CO[C@@H]1C[C@H](O)[C@@]1(C)C(=O)[C@H](O)C3=C(C)[C@@H](OC(=O)[C@H](O)[C@@H](NC(=O)OC(C)(C)C)c4ccccc4)C[C@@](O)([C@@H](OC(=O)c4ccccc4)[C@H]21)C3(C)C.O.O.O [DOCETAXEL]	64.4%	12 nM	14.1 nM	38.2 nM	1.9 nM	22.4 nM	> 100 nM	12.1 nM	17.6 nM	16.7 nM	2 nM	16.6 nM	4.3 nM	11.2%	20.5 nM	> 100 nM	10.8 nM	39.2 nM	> 100 nM		Activity (SNU-398 [2]): 9.3%; Activity (SNU-398 [11]): 12.7%; Activity (SNU-398 [13]): 72.2%; Activity [15]: 16.8%
COc1ccc2c(c1OC)C(=O)O[C@@H]2[C@H]1c2c(cc3c(c2OC)OCO3)CCN1C [NOSCAPINE]		> 2000 nM	> 1000 nM	> 1000 nM	> 1000 nM	> 1000 nM	> 1000 nM	> 1000 nM	> 1000 nM	> 1000 nM	> 1000 nM	> 2000 nM	> 1000 nM		> 1000 nM	> 1000 nM	> 1000 nM	> 1000 nM	> 1000 nM	> 1000 nM	Activity (SNU-398 [16]): 66%; Activity (SNU-398 [17]): 30.3%; Activity [18]: 1.5%; Activity (SNU-398 [20]): 1%; inhibition (Bos taurus [21]): Active; Activity [22]: 65.5%; Activity (Bos taurus [23]): inactive; Activity [24]: 27.1%
C/C(=C\c1csc(C)n1)[C@@H]1C[C@@H]2O[C@]2(C)CCC[C@H](C)[C@H](O)[C@@H](C)C(=O)C(C)(C)[C@@H](O)CC(=O)O1 [PATUPILONE]		3.8 nM	1.8 nM	> 100 nM	0.9 nM	6.7 nM	44.7 nM	4.5 nM	2.9 nM	12.7 nM	2.3 nM	5 nM	20 nM		11.6 nM	19.9 nM	10.3 nM	22.3 nM	61.3 nM	14.8 nM	Activity [25]: 56.3%; Activity [26]: 5.1%; Activity (SNU-398 [27]): 13.7%; Activity (SNU-398 [28]): 11.8%; Activity (SNU-398 [29]): 70.1%; Activity [30]: 5.4%
CC[C@]1(O)C[C@H]2CN(CCc3c([nH]c4ccccc34)[C@@](C(=O)OC)(c3cc4c(cc3OC)N(C=O)[C@H]3[C@@](O)(C(=O)OC)[C@H](OC(C)=O)[C@]5(CC)C=CCN6CC[C@]43[C@@H]65)C2)C1 [VINCRISTINE]	68.4%	12.7 nM	7.2 nM	> 100 nM	4.2 nM	21.2 nM	> 100 nM	20 nM	< 0.13 nM	22.1 nM	6.5 nM	46.7 nM	40.9 nM	12.2%	29.3 nM	> 100 nM	18.4 nM	35.9 nM	> 100 nM	28.2 nM	Activity (SNU-398 [11]): 17.1%; Activity (SNU-398 [13]): 64.5%; Activity [15]: 11.8%
